Entries after “also recorded” stand apart in the source; their conditions may differ. Like-named read-outs stand apart in the source and are kept apart here. Each block holds one molecule with its values, some of them ahead of it.
Experiments:
[1] = tested on: H4 acetylation in peripheral canine blood; details: 10 min after i.v. infusion given over 45 min, total dose 50 mg/kg; cited from earlier work
[2] = tested on: H4 acetylation in A548 lung cancer model; assay: Experiment 1: H4 acetylation in vivo, A549 xenograft; design: species or system NMRI nude mice; details: 100 mg/kg single i.v., 1 h
Summary of the method: (§1)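 Female NMRI nude mice, 6–8 weeks old, received about 10^7 cells with matrigel s.c. into the flank under Hypnorm/Dormicum. They were given 100 mg/kg test compound i.v. or vehicle (L-arginine 200 mg/kg in isotonic sterile saline) and killed after 1 h. Formalin-fixed, paraffin-embedded tumors were immunostained for acetylated H4 (mouse monoclonal T25, acetyl-Lys8/Lys12, 1:13,000; TEG pH 9 retrieval; EnVision+/DAB) and scored 0–3.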

[3] = tested on: H4 acetylation in A2780 ovarian cancer model; assay: Experiment 1: H4 acetylation in vivo, A2780 xenograft; design: species or system NMRI nude mice; details: 100 mg/kg single i.v., 1 h
Summary of the method: as §1

[4] = tested on: H4 acetylation in peripheral blood from A2780 xenografts; details: 3 h after treatment, 40 mg/kg i.p.; cited from earlier work
[5] = tested on: H4 acetylation in A2780 xenograft tumor; assay: Experiment 4: H4 acetylation score in A2780 tumor; format: in vivo, NMRI nude mice
Summary of the method: (§2)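 Groups of 3–4 NMRI nude mice with s.c. A2780 xenografts (500–1000 mg) received a single 200 mg/kg test compound dose i.v. or vehicle (L-arginine 400 mg/kg in isotonic sterile saline). Mice were killed at 15 min, 30 min, 1, 2 or 3 h. Tumor and spleen were halved, and one part was immunostained with T25 anti-acetyl-H4. Scores were 0–3 per mouse, averaged per time point.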

[6] = tested on: H4 acetylation in A2780 biopsies and tumors; assay: Experiment 3: time dependence of H4 acetylation in A2780 biopsies and tumors; format: in vivo, NMRI nude mice; details: for H4 acetylation, 1 h biopsy / H4 acetylation, 2 h biopsy / H4 acetylation, 3 h biopsy / H4 acetylation, 3 h tumor / H4 acetylation, 6 h biopsy / H4 acetylation, 6 h tumor: individual mice
Summary of the method: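 Sixteen NMRI nude mice with small (300–400 mg) or large (1500–1800 mg) A2780 s.c. tumors received 100 mg/kg test compound i.v. at time zero. A pretreatment biopsy (large tumors only) and one post-dose 18G needle biopsy (1–6 h) were taken under isoflurane. Whole tumors were excised at 3, 6 or 24 h. Paraffin sections were stained with T25 anti-acetyl-H4 (1:13,000) and scored 0–3.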

[7] = tested on: H4 acetylation in MCF-7 model; assay: Experiment 1: H4 acetylation in vivo, MCF-7 xenograft; design: species or system NMRI nude mice; details: 100 mg/kg single i.v., 1 h
Summary of the method: as §1

H4 acetylation in spleen = assay: Experiment 4: H4 acetylation score in spleen; format: in vivo, NMRI nude mice; details: 200 mg/kg i.v.
Summary of the method: as §2

[8] = tested on: p21 expression in A2780 xenograft; assay: Experiment 3: p21 expression in A2780 biopsies and tumors; format: in vivo, NMRI nude mice
Summary of the method: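 In A2780 xenografts (small 300–400 mg or large 1500–1800 mg), mice received 100 mg/kg test compound i.v. Pretreatment (large tumors) and post-dose needle biopsies were taken between 1 and 6 h; whole tumors were taken at 3, 6 or 24 h. Paraffin sections were immunostained for p21 (monoclonal EA10, 1:80; TEG pH 9 retrieval; EnVision+/DAB) and nuclear versus cytoplasmic staining was recorded.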

[9] = Experiment 4: belinostat in plasma, tumor and spleen by LC-MS/MS; format: in vivo, NMRI nude mice
Summary of the method: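 A2780 xenograft mice received 200 mg/kg i.v. once; lithium-heparin plasma, tumor and spleen were collected at 15 min–3 h. Plasma was protein-precipitated with a 13C-labelled internal standard, dried and redissolved in 10% HCOOH/ACN. Tissues were homogenized in water/ACN/methanol containing internal standard (1 μg/ml). Analysis used LC-MS/MS on UPLC C18 (0.05% HCOOH/ACN, 5 min gradient, 0.5 ml/min), reporting ng/ml plasma and ng/g tissue.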

[10] = tested on: H4 acetylation in HCT-116 colon cancer model; assay: Experiment 1: H4 acetylation in vivo, HCT-116 xenograft; design: species or system NMRI nude mice; details: 100 mg/kg single i.v., 1 h
Summary of the method: as §1

[11] = tested on: acetylated H4 in A2780 ovarian cancer cells; assay: H4 acetylation by immunohistochemistry in paraffin-embedded A2780 cell blocks; format: cell-based, human; details: 1 μM for 1 h
[12] = tested on: H4 acetylation in histones extracted from A2780 cells; details: cited from earlier work
[13] = tested on: acetylated H4 in A2780 xenograft; assay: Experiment 2: H4 acetylation in A2780 biopsies and representative tumors; format: in vivo, NMRI nude mice; details: 100 mg/kg i.v., 1 h, A2780, Fig. 4A
Summary of the method: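 Mice bearing HCT-116, A2780, PC-3 or MCF-7 tumors (500–1000 mg) received 100 mg/kg test compound i.v. or vehicle and were killed after 1 h. Biopsies were taken with an 18G needle, aspirating while rotating. Biopsies and the remaining tumor were formalin-fixed, paraffin-embedded and stained with anti-acetyl-H4 T25 (1:13,000). Staining was scored negative, weak, moderate or strong (0–3).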

[14] = tested on: H4 acetylation in PC-3 prostate cancer model; assay: Experiment 1: H4 acetylation in vivo, PC-3 xenograft; design: species or system NMRI nude mice; details: 100 mg/kg single i.v., 1 h
Summary of the method: as §1

[15] = cited from earlier work
[16] = tested on: histone acetylation in peripheral blood lymphocytes; details: clinical study; cited from earlier work
[17] = 200 mg/kg i.v., individual mice
[18] = 200 mg/kg i.v., individual mice, listed as Belinostat
[19] = single treatment 200 mg/kg i.v.
[20] = 100 mg/kg i.v., large tumors (1500–1800 mg)
[21] = 100 mg/kg i.v., small tumors (300–400 mg)
[22] = individual mice, listed as Belinostat

distribution to tumor and spleen tissue ([9]; 200 mg/kg i.v. single dose): similar
belinostat plasma concentration at maximal acetylation ([9]; 200 mg/kg i.v., 1 h after treatment, Fig. 8): above 10^3 ng/ml
Compound: O=C(/C=C/c1cccc(S(=O)(=O)Nc2ccccc2)c1)NO [belinostat]
H4 acetylation in peripheral canine blood [1]: increased
H4 acetylation [2]: caused H4 acetylation
H4 acetylation signal [3]: strongest signal
H4 acetylation in peripheral blood from A2780 xenografts [4]: returned to base line levels
H4 acetylation (score), tumor, 15 min [5, 17]: weak-to-moderate
H4 acetylation (score), tumor, 1 h [5, 17]: strong (strong (score=3))
H4 acetylation (score), tumor, 3 h [5, 17]: weak and moderate
H4 acetylation (score), tumor, 15 min [5, 18]: Moderate (2); also recorded: No (0); also recorded: Weak (1)
H4 acetylation (score), tumor, 30 min [5, 18]: Moderate (2); also recorded: Strong (3); also recorded: Weak (1)
H4 acetylation (score), tumor, 1 h [5, 18]: Strong (3)
H4 acetylation (score), tumor, 2 h [5, 18]: Moderate (2); also recorded: Strong (3)
H4 acetylation (score), tumor, 3 h [5, 18]: Moderate (2); also recorded: Weak (1)
H4 acetylation score, tumor, mean, 15 min ([5]; 200 mg/kg i.v., score 0-3): 1.25
H4 acetylation score, tumor, mean, 30 min ([5]; 200 mg/kg i.v., score 0-3): 2
H4 acetylation score, tumor, mean, 1 h ([5]; 200 mg/kg i.v., score 0-3): 3
H4 acetylation score, tumor, mean, 2 h ([5]; 200 mg/kg i.v., score 0-3): 2.33
H4 acetylation score, tumor, mean, 3 h ([5]; 200 mg/kg i.v., score 0-3): 1.67
time at which increased acetylated H4 was detected in tumor tissue [5, 19]: 15 min
time of maximal H4 acetylation level [5, 19]: 1 h
H4 acetylation after 6 and 24 h ([6]; 100 mg/kg i.v.): weak or no
H4 acetylation, general findings at 3 h ([6]; 100 mg/kg i.v.): weak or moderate
H4 acetylation in biopsy, same mouse (Fig. 4B) ([6]; 100 mg/kg i.v., 1 h after treatment): strong (strong (score=3))
removed tumors with strong H4 acetylation ([6]; 100 mg/kg i.v., 3 h after treatment): 1/10
acetylation period ([6]; 100 mg/kg i.v., Experiment 3, not extended at 200 mg/kg): 1 to 2 h
H4 acetylation in tumor, same mouse (Fig. 4B) ([6]; 100 mg/kg i.v., after 3 h): weak (weak (score=1))
H4 acetylation, 1 h biopsy [6, 20]: Strong
H4 acetylation, 2 h biopsy [6, 20]: Strong
H4 acetylation, 3 h biopsy [6, 20]: Strong
H4 acetylation, 3 h tumor [6, 20]: Moderate and Weak
H4 acetylation, 6 h biopsy [6, 20]: Weak
H4 acetylation, 6 h tumor [6, 20]: Weak
H4 acetylation, all biopsies collected 2 h after treatment ([6]; 100 mg/kg i.v., n=4): strong (strong (score=3))
H4 acetylation, all biopsies collected 1 h after treatment ([6]; 100 mg/kg i.v., n=5): strong (strong (score=3))
H4 acetylation, 1 h biopsy [6, 21]: Strong
H4 acetylation, 2 h biopsy [6, 21]: Strong
H4 acetylation, 3 h biopsy [6, 21]: Moderate; also recorded: Strong
H4 acetylation, 3 h tumor [6, 21]: Weak and Moderate and Strong
H4 acetylation, 6 h biopsy [6, 21]: Weak
H4 acetylation, 6 h tumor [6, 21]: Weak
time at which H4 acetylation reached base line level ([6]; after treatment, A2780 xenograft): 3 h
H4 acetylation [7]: Weak
H4 acetylation (score), spleen, 2 h (H4 acetylation in spleen; individual mice): Moderate (2)
H4 acetylation (score), spleen, 15 min (H4 acetylation in spleen; [22]): Moderate (2); also recorded: Weak (1)
H4 acetylation (score), spleen, 30 min (H4 acetylation in spleen; [22]): Strong (3); also recorded: Moderate (2)
H4 acetylation (score), spleen, 1 h (H4 acetylation in spleen; [22]): Strong (3); also recorded: Moderate (2)
H4 acetylation (score), spleen, 3 h (H4 acetylation in spleen; [22]): Weak (1); also recorded: No (0)
H4 acetylation score, spleen, mean, 15 min (H4 acetylation in spleen; score 0-3): 1.5
H4 acetylation score, spleen, mean, 30 min (H4 acetylation in spleen; score 0-3): 2.5
H4 acetylation score, spleen, mean, 1 h (H4 acetylation in spleen; score 0-3): 2.75
H4 acetylation score, spleen, mean, 2 h (H4 acetylation in spleen; score 0-3): 2
H4 acetylation score, spleen, mean, 3 h (H4 acetylation in spleen; score 0-3): 0.67
biopsies with moderate cytoplasmic p21 expression ([8]; 100 mg/kg i.v., 2 h, one of four biopsies): 25%
tumors with strong cytoplasmic p21 expression ([8]; 100 mg/kg i.v., 3 h, 10 tumors): 10%
tumors with weak cytoplasmic p21 expression ([8]; 100 mg/kg i.v., 3 h, 10 tumors): 50%
cytoplasmic p21 expression, all biopsies removed after 6 h ([8]; 100 mg/kg i.v., 6 h): moderate-to-strong
tumors with strong cytoplasmic p21 expression ([8]; 100 mg/kg i.v., 6 h, four tumors): 25%
cytoplasmic p21 expression after 24 h ([8]; 100 mg/kg i.v., 24 h): disappeared
time of p21 induction in the cytoplasm ([8]; after belinostat treatment): about 3 h
H4 acetylation [10]: caused H4 acetylation
H4 acetylation [11]: strong (strong (score=3))
H4 acetylation in histones extracted from A2780 cells ([12]; 30 min after treatment with 1 μM): increased
H4 acetylation in histones extracted from A2780 cells ([12]; 3 h after treatment, 1 μM): returned to base line levels
H4 acetylation in both biopsies and tumors [13]: strong (III) or moderate (IV)
H4 acetylation [14]: Weak

Compound: Nc1ccccc1NC(=O)c1ccc(CNC(=O)OCc2cccnc2)cc1 [MS-275]
pharmacokinetics (linearity) [15]: linear, dose-independent

Compound: O=C(CCCCCCC(=O)Nc1ccccc1)NO [vorinostat, suberoylanilide hydroxamic acid]
half-life of acetylated histones at higher doses [16]: increased
pharmacokinetics (linearity) ([15]; dose proportional increases in Cmax and AUC): linear

From paper PMC2774150 (Apmis, 2008)
